Screening results from PubChem BioAssay.
PERK inhibitor = inhibitors of human PERK kinase; inhibition, % at 5.6 µM; CHO PERK-DD fusion, SEAP luminescence translation reporter; Q9NZJ5; actives 0.17% (n = 220,000);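 active = inhibition above the mean inhibition of all tested compounds plus 3 SD, set separately per screening campaign, cut at about 2.9% in these data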;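 also: PERK kinase domain activated by AP20187 dimerizer at 100 nM; 0% = DMSO with dimerizer and 100% = rapamycin at 8.4 µM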
NF-kB neuron act = compounds increasing NF-kB expression in human neuronal cells; fold change at 12.5 µM; actives 1.6% (n = 190,000); NF-kB reporter expression; hits give high values; in the data active = fold change above about 3.3
STAT1 activator = activators of IFN-gamma induced STAT1 signaling | NIH 3T3 STAT1-luciferase reporter, luminescence; 100% = IFN-gamma alone, no compound | activation (% of control), % at 5.5 µM | actives 2.6% (n = 200,000);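 active = activation above the screen-wide mean activation plus 3 SD, cut at about 130% in these data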;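 also: raw ratio to IFN-gamma control signal so 100% means no change and 0% no light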
APP 5'UTR act = activates APP 5'UTR luciferase reporter. SH-SY5Y APP 5'UTR luciferase reporter, luminescence; zero percent = DMSO vehicle wells. activation, % at 2 µM. actives 1% (n = 190,000);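 active = activation above a set limit, based on mean plus 3 SD of controls, cut at about 140% in these data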
MDM2 E3 inh = blocks human Mdm2 ubiquitin ligase activity; cell-based MDM2 ubiquitination luciferase reporter, 2 h; 0 = plate control, 100 = twice control, blank-subtracted; signal enhancement, % at 5 µM; actives 0.11% (n = 210,000); AID 1230;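 active = signal enhancement of 30% or more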;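 also: luminescence tracks abundance of the self-degrading MDM2-luciferase fusion protein; higher signal means inhibition of MDM2 E3 ligase activity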
Target sequence (Q00987 whole entry, looked up, the tested form may be a part): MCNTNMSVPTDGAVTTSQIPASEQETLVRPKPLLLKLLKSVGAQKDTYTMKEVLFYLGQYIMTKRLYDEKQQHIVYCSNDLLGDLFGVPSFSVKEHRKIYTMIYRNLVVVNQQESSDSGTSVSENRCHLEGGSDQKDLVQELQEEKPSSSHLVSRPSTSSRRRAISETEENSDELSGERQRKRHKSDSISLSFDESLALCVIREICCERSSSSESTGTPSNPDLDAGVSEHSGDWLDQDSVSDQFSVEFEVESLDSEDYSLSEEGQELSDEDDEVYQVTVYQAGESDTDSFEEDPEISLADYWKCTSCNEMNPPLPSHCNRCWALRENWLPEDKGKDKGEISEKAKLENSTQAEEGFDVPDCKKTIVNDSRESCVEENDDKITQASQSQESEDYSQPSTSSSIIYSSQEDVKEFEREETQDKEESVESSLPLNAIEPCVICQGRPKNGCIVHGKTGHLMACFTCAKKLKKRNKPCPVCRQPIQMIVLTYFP
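Test system: stable mammalian line carrying autodegrading MDM2–luciferase fusion reporter; quantity: 2000 cells in each well; times: 4 h cell settling then 2 h compound exposure, 37 °C; detection: luminescence with SteadyLite reagent, 15 min at room temperature; evaluation: percent signal gain over controls, blank-subtracted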
AHR activator = activators of human aryl hydrocarbon receptor. P35869. AHR-responsive luciferase reporter cells, luminescence. activation, % at 5 µM. actives 2.5% (n = 320,000); in the data active = activation above about 47%;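 also: 0% = vehicle wells and 100% = reference agonist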
Starred values were filed as active, the others as inactive; . = not tested or not shown. Sampled rows, rich in hits. Any-hit rate of the full collection: about 4.5%.

SMILES | PERK inhibitor | NF-kB neuron act | STAT1 activator | APP 5'UTR act | MDM2 E3 inh | AHR activator
COc1cc(OC)cc(-c2c(C#Cc3ccsc3)c3cc(-c4ccc(OC)nc4)ccc3n2C)c1 | . | . | . | . | . | 7
Brc1cc2c(cc1-c1nc3ccccc3s1)OCO2 | . | . | . | . | . | 53*
O=C(NC(=S)Nc1nc2c(s1)CCCC2)c1ccc(C(=O)c2ccccc2)cc1 | 0 | 1.1 | 92 | -5 | -3 | 10
CCOC(=O)c1cnc2c(cnn2C)c1NCCCn1ccnc1 | 2 | 1.1 | 103 | -2 | -7 | 59*
COc1ccc(C(=O)NN=C2CCCC2)cc1 | . | . | . | . | . | 6
O=C(CSc1ncnc2ccccc12)c1ccco1 | 0 | 5.6* | 132* | 146* | -10 | 20
CC(C)[C@@H](CSc1ccccc1)N1CCN(Cc2ccccc2)CCC1=O | . | . | . | . | . | 1
Clc1ccccc1OCCCn1ccnc1 | . | . | . | . | . | 13
O=C(C[n+]1ccc(C(=O)NCCCO)cc1)c1cccc(Br)c1 | 2 | . | . | . | -6 | -1
CC(Sc1nncn1C)C(=O)Nc1ccc(N2CCCCC2)cc1 (stereo unspecified) | . | . | . | . | . | 0
COCc1ccc(-c2c(-c3ccccc3OC)sc3cc4c(cc23)OCO4)cc1 | . | . | . | . | . | 51*
CC(C)(C)NC(=O)Nc1cccc(Cl)c1Cl | 1 | 1.3 | 91 | 12 | -2 | 4
CC1CC1C(=O)OCC(=O)Nc1ccc(N=Nc2ccccc2)cc1 (stereo unspecified) | 0 | 5.9* | 148* | 143* | -14 | 2
COc1ccc(/C=C2\CCc3ccccc3C2=O)cc1O | . | . | . | . | . | 3
COc1ccc(Cl)cc1C(=O)Nc1cccc2ncccc12 | . | . | . | . | . | 66*
COc1cc(C(=O)O)cc(NC(=O)c2cccs2)c1OC | 1 | 1 | 107 | -10 | 0 | 2
Cc1nn(C)cc1/C=N/NC(=S)Nc1ccccc1 | 0 | 3.4* | 118 | 59 | -24 | 14
O=C1c2ccccc2C(=O)N1CCc1c[nH]c2ccc(O)cc12 | 1 | 1.9 | 132* | 14 | 12 | -6
COc1ccc(CCn2c(=O)[nH]c3cc(C(=O)NCCc4ccccc4)ccc3c2=O)cc1OC | 3.0* | 0.82 | 109 | 18 | -9 | .
CCc1ccc(NC(=O)Cn2c(=O)c3cccn3c3ccccc32)cc1 | . | . | . | . | . | 4
O=C(Nc1cccnc1)c1ccccc1O | 0 | 1.4 | 96 | -1 | -22 | 54*
COc1ccccc1NC(=O)CSc1nnc(CCC(=O)Nc2ccccc2F)n1C | 3.9* | . | . | . | -30 | 2
COc1ccccc1NC(=O)Nc1cc(NC(=O)Nc2ccccc2OC)c(C)nc1C | 0 | 1.4 | 100 | 1 | -12 | 49*
Cc1noc(C)c1CSCC(=O)Nc1cc(S(=O)(=O)N2CCOCC2)ccc1OC(C)C | . | . | . | . | . | 2
C(=N\NC1=Nc2cccc3cccc1c23)/c1ccccc1 | 0 | 1.6 | 180* | -31 | -5 | 28
SMILES | PERK inhibitor | NF-kB neuron act | STAT1 activator | APP 5'UTR act | MDM2 E3 inh | AHR activator
C/C(=N\Nc1c(Cl)c(Cl)nc(C(=O)O)c1Cl)c1ccc(O)cc1 | . | . | . | . | . | 50*
CNc1nc(-c2ccc([N+](=O)[O-])cc2)cs1 | 1 | 2.1 | 137* | 34 | -1 | -6
NC(=O)c1ccccc1OCc1nc2ccccc2s1 | . | . | . | . | . | 40
CCOC(=O)C/C(C)=N/NC(=O)Nc1ccccc1 | 0 | 1.1 | 131* | 25 | -7 | 30
Oc1ccc(Br)cc1-c1cc(-c2ccccc2F)[nH]n1 | 1 | 1.4 | 99 | 17 | -15 | 56*
CC(=O)c1c(C)n([O-])c2ccc(C)cc2[n+]1=O | 0 | 1.2 | 99 | -8 | -13 | 60*
COCCn1c(C)cc(C(=O)CSc2nc3ccccc3c(=O)[nH]2)c1C | -1 | 1.7 | 142* | 23 | -17 | 20
CCN(CC)C(=O)COc1ccc(-c2ccccc2)cc1 | -1 | 2 | 132* | 33 | 4 | -6
O=C(Nc1cc(Cl)ccc1Oc1ccccc1)c1ccc(F)cc1 | 0 | 0.93 | 111 | -9 | -5 | 4
O=C(Nc1sc2c(c1C(=O)O)CCCCC2)c1ccccc1 | 1 | 1.9 | 127 | 84 | -17 | 20
Clc1ccc(-c2nc3cnccn3c2NC2CCCC2)cc1 | 0 | 0.66 | 103 | 5 | -12 | 51*
CCn1c(NCc2c[nH]c3ccccc23)nc2ccccc21 | -1 | . | 110 | 19 | . | 48*
Cc1ccc(C(=O)N(C)Cc2ccc(N3CCOCC3)cc2)cc1S(=O)(=O)NCc1ccccc1 | . | . | . | . | . | 3
COc1ccc(Cl)cc1NC(=O)CN(C)C(=O)c1cc2ccccc2cc1O | . | . | . | . | . | 14
O=C(c1ccco1)N1CCc2ccccc21 | 1 | 2.3 | 134* | 55 | -29 | 0
O=C(Nc1ccc2c(c1)OCO2)c1c[nH]c(=O)n(-c2ccc(F)cc2)c1=O | . | . | . | . | . | 55*
Cc1cccc(-c2nc3ccccc3c3nncn23)c1 | 0 | 0.9 | 95 | 3 | -8 | 22
CC1CCc2c(sc(/N=C/c3cccnc3)c2C(N)=O)C1 (stereo unspecified) | 1 | . | . | . | -7 | 7
CC(=O)CSc1nnc2cc(C)c3ccccc3n12 | 0 | 1.4 | 104 | 1 | -13 | 21
Cc1ccc(NC(=O)c2ccc3c(c2)OCCO3)cc1S(=O)(=O)Nc1cccc(Cl)c1 | -1 | 1.2 | 114 | 34 | -7 | 22
CSc1cccc(NC(=O)C2CCN(C(=O)c3ccccc3C)CC2)c1 | -1 | 1.1 | 94 | -12 | -7 | 5
COc1ccc2cc(C(N)=O)/c(=N/NC(=O)c3ccco3)oc2c1 | 0 | 0.39 | 115 | 0 | . | 22
Cc1nc(NCc2ccco2)c2c(C)c(C)sc2n1 | -1 | 1.3 | 193* | -4 | -27 | -10
CC(C)CCNC(=O)NC(=O)COC(=O)/C=C/c1cnc2ccccc2n1 | 0 | 1.1 | 100 | . | -1 | 5
CCn1c(/C=C/c2c[nH]c3ccccc23)nc2ccccc2c1=O | 0 | 3.4* | 148* | 182* | 1 | 19
CCOC(=O)C/C(=N\Nc1ncnc2ccccc12)c1ccccc1 | . | . | . | . | . | 69*
O=C(N/N=C/c1cccnc1)c1cccc(Cl)c1 | . | . | . | . | . | 13
COC(=O)c1c(NC(=S)Nc2ccc(C(=O)N3CCOCC3)cc2)sc2c1CCC2 | 3.0* | 1.1 | 107 | -4 | -4 | 0
